From ChEMBL document CHEMBL4382192, “Discovery of a potent dual ALK and EGFR T790M inhibitor” (Eur J Med Chem, 2017)

Tests used:
[1] = target: Serine/threonine-protein kinase B-raf (Homo sapiens) (UniProt P15056); assay: Binding affinity to wild-type human partial length BRAF (S429 to E741 residues) expressed in mammalian expression system assessed as residual binding level at 1 uM by Kinomescan method relative to control
[2] = target: Serine/threonine-protein kinase BRSK2 (Homo sapiens) (UniProt Q8IWQ3); assay: Binding affinity to wild-type human full length BRSK2 (M1 to L674 residues) expressed in bacterial expression system assessed as residual binding level at 1 uM by Kinomescan method relative to control
[3] = target: Mitotic checkpoint serine/threonine-protein kinase BUB1 (Homo sapiens) (UniProt O43683); assay: Binding affinity to wild-type human partial length BUB1 (Q724 to K1085 residues) expressed in mammalian expression system assessed as residual binding level at 1 uM by Kinomescan method relative to control
[4] = target: Cyclin-dependent kinase 4/cyclin D1 (Homo sapiens) (UniProt P11802+P24385); assay: Binding affinity to wild-type human full length CDK4/cyclinD1 (M1 to E303 residues) expressed in mammalian expression system assessed as residual binding level at 1 uM by Kinomescan method relative to control
[5] = target: Cyclin-dependent kinase-like 1 (Homo sapiens) (UniProt Q00532); assay: Binding affinity to wild-type human full length CDKL1 (M1 to I358 residues) expressed in mammalian expression system assessed as residual binding level at 1 uM by Kinomescan method relative to control
[6] = target: Casein kinase I isoform gamma-2 (Homo sapiens) (UniProt P78368); assay: Binding affinity to wild-type human full length CSNK1G2 (M1 to K415 residues) expressed in bacterial expression system assessed as residual binding level at 1 uM by Kinomescan method relative to control
[7] = test system: Fibroblast growth factor receptor 3 (Homo sapiens), P22607 [G697C]; assay: Binding affinity to human partial length FGFR3 G697C mutant (R442 to S771 residues) expressed in bacterial expression system assessed as residual binding level at 1 uM by Kinomescan method relative to control
Procedure, shortened: (§1)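 Kinome-wide selectivity panel run by the KINOMEscan method, with the test compound at a single concentration of 1 μM. Wild-type and mutant kinases were profiled in the same screen.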

[8] = test system: Receptor-type tyrosine-protein kinase FLT3 (Homo sapiens), P36888 [K663Q]; assay: Binding affinity to human partial length FLT3 K663Q mutant (V592 to Y969 residues) expressed in bacterial expression system assessed as residual binding level at 1 uM by Kinomescan method relative to control; procedure, shortened: as §1
[9] = target: Tyrosine-protein kinase Fyn (Homo sapiens) (UniProt P06241); assay: Binding affinity to wild-type human partial length FYN (T243 to L534 residues) expressed in bacterial expression system assessed as residual binding level at 1 uM by Kinomescan method relative to control
[10] = target: Interleukin-1 receptor-associated kinase 1 (Homo sapiens) (UniProt P51617); assay: Binding affinity to wild-type human partial length IRAK1 (R194 to S712 residues) expressed in mammalian expression system assessed as residual binding level at 1 uM by Kinomescan method relative to control
[11] = target: Tyrosine-protein kinase JAK2 (Homo sapiens) (UniProt O60674); assay: Binding affinity to wild-type human partial length JAK2 JH1 catalytic domain (A829 to G1132 residues) expressed in mammalian expression system assessed as residual binding level at 1 uM by Kinomescan method relative to control
[12] = target: Dual specificity mitogen-activated protein kinase kinase 3 (Homo sapiens) (UniProt P46734); assay: Binding affinity to wild-type human full length MEK3 (M1 to S318 residues) expressed in mammalian expression system assessed as residual binding level at 1 uM by Kinomescan method relative to control
Procedure, shortened: (§2)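 Single-point kinome-wide KINOMEscan binding panel, test compound at 1 μM, run by the provider's standard protocol.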

[13] = target: Serine/threonine-protein kinase 26 (Homo sapiens) (UniProt Q9P289); assay: Binding affinity to wild-type human full length MST4 (M1 to P416 residues) expressed in mammalian expression system assessed as residual binding level at 1 uM by Kinomescan method relative to control; procedure, shortened: as §2
[14] = target: Mitogen-activated protein kinase kinase kinase 14 (Homo sapiens) (UniProt Q99558); assay: Binding affinity to wild-type human partial length NIK (L318 to P947 residues) expressed in mammalian expression system assessed as residual binding level at 1 uM by Kinomescan method relative to control
[15] = target: cAMP-dependent protein kinase catalytic subunit beta (Homo sapiens) (UniProt P22694); assay: Binding affinity to wild-type human full length PKAC-beta (M1 to F351 residues) expressed in bacterial expression system assessed as residual binding level at 1 uM by Kinomescan method relative to control; procedure, shortened: as §2
[16] = target: Protein kinase C theta type (Homo sapiens) (UniProt Q04759); assay: Binding affinity to wild-type human partial length PRKCQ (L350 to S706 residues) expressed in bacterial expression system assessed as residual binding level at 1 uM by Kinomescan method relative to control
[17] = target: Rho-associated protein kinase 1 (Homo sapiens) (UniProt Q13464); assay: Binding affinity to wild-type human partial length ROCK1 (M1 to R415 residues) expressed in mammalian expression system assessed as residual binding level at 1 uM by Kinomescan method relative to control
[18] = target: Proto-oncogene tyrosine-protein kinase ROS (Homo sapiens) (UniProt P08922); assay: Binding affinity to wild-type human partial length ROS1 (A1921 to N2240 residues) expressed in bacterial expression system assessed as residual binding level at 1 uM by Kinomescan method relative to control
[19] = target: Serine/threonine-protein kinase 36 (Homo sapiens) (UniProt Q9NRP7); assay: Binding affinity to wild-type human partial length STK36 (M1 to T271 residues) expressed in bacterial expression system assessed as residual binding level at 1 uM by Kinomescan method relative to control
[20] = target: Transient receptor potential cation channel subfamily M member 6 (Homo sapiens) (UniProt Q9BX84); assay: Binding affinity to wild-type human partial length TRPM6 (Q1723 to I1998 residues) expressed in mammalian expression system assessed as residual binding level at 1 uM by Kinomescan method relative to control
[21] = target: Non-receptor tyrosine-protein kinase TYK2 (Homo sapiens) (UniProt P29597); assay: Binding affinity to wild-type human partial length TYK2 JH1 catalytic domain (V877 to C1187 residues) expressed in mammalian expression system assessed as residual binding level at 1 uM by Kinomescan method relative to control
[22] = target: Tyrosine-protein kinase receptor TYRO3 (Homo sapiens) (UniProt Q06418); assay: Binding affinity to wild-type human partial length TYRO3 (S497 to T814 residues) expressed in bacterial expression system assessed as residual binding level at 1 uM by Kinomescan method relative to control
[23] = target: Wee1-like protein kinase (Homo sapiens) (UniProt P30291); assay: Binding affinity to wild-type human partial length WEE1 (M291 to K575 residues) expressed in bacterial expression system assessed as residual binding level at 1 uM by Kinomescan method relative to control

Tyrosine-protein kinase JAK2 (Homo sapiens), sequence (O60674 whole entry, the tested form may be a part): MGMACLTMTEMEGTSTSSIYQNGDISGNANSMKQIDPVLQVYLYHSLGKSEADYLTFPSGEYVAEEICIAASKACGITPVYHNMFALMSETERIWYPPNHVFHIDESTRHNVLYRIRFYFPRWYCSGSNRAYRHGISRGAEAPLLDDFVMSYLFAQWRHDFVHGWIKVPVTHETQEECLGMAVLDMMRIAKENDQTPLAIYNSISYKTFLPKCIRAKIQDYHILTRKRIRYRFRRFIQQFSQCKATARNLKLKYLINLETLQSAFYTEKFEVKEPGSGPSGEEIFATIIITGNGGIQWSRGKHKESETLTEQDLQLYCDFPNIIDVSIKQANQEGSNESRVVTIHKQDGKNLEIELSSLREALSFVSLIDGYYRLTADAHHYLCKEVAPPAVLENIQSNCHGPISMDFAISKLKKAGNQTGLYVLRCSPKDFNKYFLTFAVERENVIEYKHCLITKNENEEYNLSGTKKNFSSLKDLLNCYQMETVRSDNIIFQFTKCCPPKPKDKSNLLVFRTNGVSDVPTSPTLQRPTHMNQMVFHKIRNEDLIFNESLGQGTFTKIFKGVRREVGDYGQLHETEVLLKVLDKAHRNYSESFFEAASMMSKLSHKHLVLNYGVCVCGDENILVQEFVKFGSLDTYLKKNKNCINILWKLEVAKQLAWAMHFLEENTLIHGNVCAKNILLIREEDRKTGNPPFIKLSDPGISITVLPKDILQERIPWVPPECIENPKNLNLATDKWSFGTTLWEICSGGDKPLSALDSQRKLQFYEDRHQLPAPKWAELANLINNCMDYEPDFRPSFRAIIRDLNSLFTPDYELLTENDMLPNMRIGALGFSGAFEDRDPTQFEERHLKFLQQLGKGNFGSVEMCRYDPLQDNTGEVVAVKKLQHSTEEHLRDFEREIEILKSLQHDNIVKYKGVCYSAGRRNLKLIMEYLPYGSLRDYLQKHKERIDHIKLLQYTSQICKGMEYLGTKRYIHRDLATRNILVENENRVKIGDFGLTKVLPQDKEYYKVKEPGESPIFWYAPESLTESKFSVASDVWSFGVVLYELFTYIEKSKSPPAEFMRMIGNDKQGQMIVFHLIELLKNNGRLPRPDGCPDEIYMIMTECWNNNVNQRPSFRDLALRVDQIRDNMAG
Cyclin-dependent kinase-like 1 (Homo sapiens), sequence (Q00532 whole entry, the tested form may be a part, canonical isoform): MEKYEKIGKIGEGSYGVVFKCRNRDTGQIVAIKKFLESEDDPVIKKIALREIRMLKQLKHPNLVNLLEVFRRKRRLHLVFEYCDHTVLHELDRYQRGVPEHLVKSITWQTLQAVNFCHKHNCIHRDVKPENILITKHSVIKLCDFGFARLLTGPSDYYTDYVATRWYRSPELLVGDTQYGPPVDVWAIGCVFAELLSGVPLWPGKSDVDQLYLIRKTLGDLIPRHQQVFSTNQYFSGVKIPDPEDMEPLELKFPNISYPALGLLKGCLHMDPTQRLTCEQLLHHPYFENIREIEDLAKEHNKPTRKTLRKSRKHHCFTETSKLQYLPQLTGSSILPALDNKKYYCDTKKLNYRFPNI
Serine/threonine-protein kinase BRSK2 (Homo sapiens), sequence (Q8IWQ3 whole entry, the tested form may be a part): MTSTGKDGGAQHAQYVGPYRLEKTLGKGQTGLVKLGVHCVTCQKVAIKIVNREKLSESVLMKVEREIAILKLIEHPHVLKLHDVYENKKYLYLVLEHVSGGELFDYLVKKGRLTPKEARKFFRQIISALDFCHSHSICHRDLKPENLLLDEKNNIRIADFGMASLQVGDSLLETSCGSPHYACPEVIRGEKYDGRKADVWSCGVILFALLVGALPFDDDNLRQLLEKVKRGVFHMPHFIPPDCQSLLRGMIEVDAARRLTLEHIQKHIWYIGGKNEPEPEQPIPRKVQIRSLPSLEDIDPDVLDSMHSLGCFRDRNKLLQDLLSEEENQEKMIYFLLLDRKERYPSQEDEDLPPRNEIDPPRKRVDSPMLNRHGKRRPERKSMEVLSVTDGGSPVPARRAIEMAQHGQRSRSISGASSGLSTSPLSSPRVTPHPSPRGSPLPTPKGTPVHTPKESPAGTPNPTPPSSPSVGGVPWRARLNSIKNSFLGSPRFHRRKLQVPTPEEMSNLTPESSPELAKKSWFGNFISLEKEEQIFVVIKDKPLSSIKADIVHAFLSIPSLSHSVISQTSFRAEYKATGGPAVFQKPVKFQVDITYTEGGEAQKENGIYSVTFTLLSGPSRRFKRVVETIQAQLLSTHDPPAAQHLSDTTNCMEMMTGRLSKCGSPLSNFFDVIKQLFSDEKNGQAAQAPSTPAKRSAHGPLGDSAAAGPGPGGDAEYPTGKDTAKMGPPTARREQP
Mitotic checkpoint serine/threonine-protein kinase BUB1 (Homo sapiens), sequence (O43683 whole entry, looked up, the tested form may be a part): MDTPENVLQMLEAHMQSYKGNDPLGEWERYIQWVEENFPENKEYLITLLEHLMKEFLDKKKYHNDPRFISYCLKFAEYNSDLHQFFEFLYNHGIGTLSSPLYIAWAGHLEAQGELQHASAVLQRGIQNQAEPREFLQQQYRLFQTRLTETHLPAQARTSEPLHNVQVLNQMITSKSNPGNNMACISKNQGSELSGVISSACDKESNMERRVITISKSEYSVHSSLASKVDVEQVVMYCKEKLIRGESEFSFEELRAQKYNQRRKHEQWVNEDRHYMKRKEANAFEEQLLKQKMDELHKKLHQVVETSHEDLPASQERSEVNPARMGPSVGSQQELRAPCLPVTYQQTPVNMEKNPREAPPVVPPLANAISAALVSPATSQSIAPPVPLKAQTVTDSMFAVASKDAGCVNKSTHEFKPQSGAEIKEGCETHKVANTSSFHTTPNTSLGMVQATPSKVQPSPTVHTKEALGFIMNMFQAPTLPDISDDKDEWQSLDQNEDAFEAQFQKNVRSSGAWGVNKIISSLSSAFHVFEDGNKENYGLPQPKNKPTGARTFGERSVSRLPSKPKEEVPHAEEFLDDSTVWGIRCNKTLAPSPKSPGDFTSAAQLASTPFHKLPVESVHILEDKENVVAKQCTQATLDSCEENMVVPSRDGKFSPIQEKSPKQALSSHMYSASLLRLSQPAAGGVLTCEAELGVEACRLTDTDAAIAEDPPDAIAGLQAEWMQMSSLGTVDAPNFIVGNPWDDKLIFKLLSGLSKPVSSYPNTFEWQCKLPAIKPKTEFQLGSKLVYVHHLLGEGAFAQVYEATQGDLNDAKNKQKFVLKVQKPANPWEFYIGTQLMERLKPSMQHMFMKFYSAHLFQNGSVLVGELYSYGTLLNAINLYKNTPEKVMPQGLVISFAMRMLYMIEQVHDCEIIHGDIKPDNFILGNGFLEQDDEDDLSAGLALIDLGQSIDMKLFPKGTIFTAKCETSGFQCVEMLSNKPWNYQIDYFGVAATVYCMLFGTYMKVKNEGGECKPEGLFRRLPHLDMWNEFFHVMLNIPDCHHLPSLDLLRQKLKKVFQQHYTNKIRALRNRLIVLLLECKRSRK
Rho-associated protein kinase 1 (Homo sapiens), sequence (Q13464 2-1354 limits assumed): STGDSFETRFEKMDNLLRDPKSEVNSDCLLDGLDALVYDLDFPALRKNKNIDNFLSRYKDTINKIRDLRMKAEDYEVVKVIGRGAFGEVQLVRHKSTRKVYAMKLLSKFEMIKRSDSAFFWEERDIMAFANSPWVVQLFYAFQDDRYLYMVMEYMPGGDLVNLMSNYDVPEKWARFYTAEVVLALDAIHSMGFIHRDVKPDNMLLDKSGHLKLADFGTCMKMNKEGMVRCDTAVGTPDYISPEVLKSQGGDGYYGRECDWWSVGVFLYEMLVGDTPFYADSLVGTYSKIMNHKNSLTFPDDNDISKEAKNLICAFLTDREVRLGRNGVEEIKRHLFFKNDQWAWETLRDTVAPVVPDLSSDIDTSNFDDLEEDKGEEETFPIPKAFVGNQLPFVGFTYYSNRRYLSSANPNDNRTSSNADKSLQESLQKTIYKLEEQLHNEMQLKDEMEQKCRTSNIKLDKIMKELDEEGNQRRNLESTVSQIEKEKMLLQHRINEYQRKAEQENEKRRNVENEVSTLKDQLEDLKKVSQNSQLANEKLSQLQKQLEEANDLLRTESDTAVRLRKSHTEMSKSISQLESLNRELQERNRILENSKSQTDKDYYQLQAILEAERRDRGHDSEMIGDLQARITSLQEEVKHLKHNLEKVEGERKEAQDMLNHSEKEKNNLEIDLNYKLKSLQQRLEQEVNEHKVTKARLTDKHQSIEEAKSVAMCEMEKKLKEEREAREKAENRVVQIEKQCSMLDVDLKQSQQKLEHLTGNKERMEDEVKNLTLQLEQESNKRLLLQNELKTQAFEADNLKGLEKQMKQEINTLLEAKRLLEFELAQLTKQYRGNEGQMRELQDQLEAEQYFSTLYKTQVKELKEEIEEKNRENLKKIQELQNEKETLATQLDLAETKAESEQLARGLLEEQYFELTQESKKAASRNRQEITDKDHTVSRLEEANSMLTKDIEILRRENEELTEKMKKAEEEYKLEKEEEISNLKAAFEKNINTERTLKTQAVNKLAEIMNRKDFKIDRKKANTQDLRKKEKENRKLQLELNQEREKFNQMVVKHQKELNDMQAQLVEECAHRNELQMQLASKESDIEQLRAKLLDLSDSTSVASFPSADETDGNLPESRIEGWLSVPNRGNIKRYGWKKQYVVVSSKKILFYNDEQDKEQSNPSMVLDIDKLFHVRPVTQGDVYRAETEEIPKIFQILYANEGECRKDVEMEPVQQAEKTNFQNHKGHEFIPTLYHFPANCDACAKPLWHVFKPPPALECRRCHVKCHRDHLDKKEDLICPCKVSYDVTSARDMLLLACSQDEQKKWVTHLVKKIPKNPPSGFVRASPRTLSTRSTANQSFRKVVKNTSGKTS
Dual specificity mitogen-activated protein kinase kinase 3 (Homo sapiens), sequence (P46734 whole entry, the tested form may be a part): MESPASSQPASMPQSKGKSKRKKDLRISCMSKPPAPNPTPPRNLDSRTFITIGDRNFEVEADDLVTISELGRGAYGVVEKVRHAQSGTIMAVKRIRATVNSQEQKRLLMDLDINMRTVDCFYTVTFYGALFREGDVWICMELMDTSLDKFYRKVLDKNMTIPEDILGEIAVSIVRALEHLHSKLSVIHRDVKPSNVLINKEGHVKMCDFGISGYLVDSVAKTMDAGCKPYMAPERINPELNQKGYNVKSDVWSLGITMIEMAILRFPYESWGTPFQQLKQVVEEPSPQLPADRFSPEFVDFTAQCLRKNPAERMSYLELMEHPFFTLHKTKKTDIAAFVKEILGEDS

Compound: C=CC(=O)Nc1cc(Nc2ncc(Cl)c(Nc3ccccc3S(=O)(=O)C(C)C)n2)c(OC)cc1N(C)CCN(C)C
- Activity [1]: 95%
- Activity [2]: 49%
- Activity [3]: 87%
- Activity [4]: 94%
- Activity [5]: 58%
- Activity [6]: 74%
- Activity [7]: 15%
- Activity [8]: 2.5%
- Activity [9]: 46%
- Activity [10]: 21%
- Activity [11]: 5.7%
- Activity [12]: 52%
- Activity [13]: 29%
- Activity [14]: 91%
- Activity [15]: 99%
- Activity [16]: 48%
- Activity [17]: 46%
- Activity [18]: 0%
- Activity [19]: 88%
- Activity [20]: 52%
- Activity [21]: 17%
- Activity [22]: 51%
- Activity [23]: 94%
